For orientation: MIC means the smallest concentration in the dilution series that meets the test's criterion for growth inhibition.

In brackets after ≈: the same amount, converted by molar mass.

What all share (assay type): functional
For test [1], the system named is Acinetobacter baumannii. Description: Antibacterial activity against multidrug-resistant Acinetobacter baumannii assessed as bacterial growth inhibition by broth microdilution assay. The procedure, abridged: (§1)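 Broth microdilution MIC. Strains grown overnight on blood agar at 37 °C, colonies suspended in TSB and grown to OD600 0.5. Compounds dissolved in DMSO (6.4 mg mL−1 stock), diluted serially in CAMHB (12.5 μg mL−1 Mg2+, 20 μg mL−1 Ca2+) on polypropylene plates. Final inoculum 10^6 CFU mL−1, 37 °C under gas-permeable membrane. MIC is the lowest concentration with no visible growth, consistent across at least triplicate experiments.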
(In general: In broth dilution the organism is exposed to a series of concentrations in liquid medium.)

In test [2] the test system is Pseudomonas aeruginosa. Description: Antibacterial activity against Pseudomonas aeruginosa NRZ 08418 assessed as bacterial growth inhibition by broth microdilution assay. The procedure, abridged:
(§2)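 Broth microdilution. Bacteria from glycerol stocks were grown overnight on blood agar at 37 °C, then colonies were suspended in TSB and grown to OD600 0.5. Compounds were dissolved in DMSO at 6.4 mg mL−1 (stock) and serially diluted in CAMHB (Mg2+ 12.5, Ca2+ 20 μg mL−1) in polypropylene plates. Inoculum was 10^6 CFU mL−1 final, incubated at 37 °C. MIC = lowest concentration without visible growth; values consistent across at least triplicate experiments.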

The test system of test [3] is Pseudomonas aeruginosa. The test can be described thus: Antibacterial activity against Pseudomonas aeruginosa NRZ 03961 assessed as bacterial growth inhibition by broth microdilution assay. The procedure, abridged: as §2
Test [4] relates to Escherichia coli. The test can be described thus: Antibacterial activity against Escherichia coli ATCC 25922 assessed as bacterial growth inhibition by broth microdilution assay. The procedure, abridged: as §2
The test system of test [5] is Pseudomonas aeruginosa. The test can be described thus: Antibacterial activity against Pseudomonas aeruginosa ATCC 27853 assessed as bacterial growth inhibition by broth microdilution assay. In a few lines: as §2
Test [6] relates to Klebsiella pneumoniae. The test can be described thus: Antibacterial activity against Klebsiella pneumoniae ATCC 13883 assessed as bacterial growth inhibition by broth microdilution assay. In a few lines: as §2
For test [7], the system named is Klebsiella pneumoniae. Description: Antibacterial activity against Klebsiella pneumoniae JS-123 assessed as bacterial growth inhibition by broth microdilution assay. In a few lines:
as §2

The test system of test [8] is Acinetobacter baumannii. The test can be described thus: Antibacterial activity against Acinetobacter baumannii ATCC 17978 assessed as bacterial growth inhibition by broth microdilution assay. In a few lines: as §1
In test [9] the test system is Acinetobacter baumannii. Description: Antibacterial activity against Acinetobacter baumannii ATCC 19606 assessed as bacterial growth inhibition by broth microdilution assay. In a few lines: as §1
For test [10], the system named is Acinetobacter baumannii. The test can be described thus: Antibacterial activity against Acinetobacter baumannii 2018-006 assessed as bacterial growth inhibition by broth microdilution assay. In a few lines:
as §1

Test [11] relates to Escherichia coli. Description: Antibacterial activity against Escherichia coli 1313 assessed as bacterial growth inhibition by broth microdilution assay. In a few lines: as §2
The test system of test [12] is Klebsiella pneumoniae. Description: Antibacterial activity against Klebsiella pneumoniae NCTC 13443 assessed as bacterial growth inhibition by broth microdilution assay. The procedure, abridged:
as §2

Test [13] has as its system Escherichia coli. The test can be described thus: Antibacterial activity against multidrug-resistant Escherichia coli NCTC 13846 assessed as bacterial growth inhibition by broth microdilution assay. In a few lines:
as §1

For the compound `CC(C)C[C@@H]1NC(=O)[C@@H](Cc2ccccc2)NC(=O)[C@H](CCN)NC(=O)[C@@H](NC(=O)CNC(=O)[C@@H](NC(=O)[C@H](N)CSSCc2cccc(Cl)c2)[C@@H](C)O)CCNC(=O)[C@H]([C@@H](C)O)NC(=O)[C@H](CCN)NC(=O)[C@H](CCN)NC1=O`, the MIC stood at 1 µg/mL (≈ 0.848 µM) in the test with Acinetobacter baumannii [1]; 4 µg/mL (≈ 3.39 µM) in the test with Pseudomonas aeruginosa [2]; 4 µg/mL (≈ 3.39 µM) in the test with Pseudomonas aeruginosa [3]; 2 µg/mL (≈ 1.7 µM) in the test on Escherichia coli [4]; 4 µg/mL (≈ 3.39 µM) with Pseudomonas aeruginosa [5]; 1 µg/mL (≈ 0.848 µM) with Klebsiella pneumoniae [6]. The MIC in the test on Klebsiella pneumoniae [7] was determined as 0.5 µg/mL (≈ 0.424 µM); in the test on Acinetobacter baumannii [8], 1 µg/mL (≈ 0.848 µM); in the test with Acinetobacter baumannii [9], 1 µg/mL (≈ 0.848 µM); with Acinetobacter baumannii [10] it was 1 µg/mL (≈ 0.848 µM); in the test with Escherichia coli [11] it was 0.25 µg/mL (≈ 0.212 µM); in the test on Klebsiella pneumoniae [12], 0.5 µg/mL (≈ 0.424 µM). Also, in the test with Escherichia coli [13], the MIC was 8 µg/mL (≈ 6.78 µM).
In the case of `CC(C)C[C@@H]1NC(=O)[C@@H](Cc2ccccc2)NC(=O)[C@H](CCN)NC(=O)[C@@H](NC(=O)[C@H](CN)NC(=O)[C@@H](NC(=O)[C@H](N)CSSCCC2CCCCC2)[C@@H](C)O)CCNC(=O)[C@H]([C@@H](C)O)NC(=O)[C@H](CCN)NC(=O)[C@H](CCN)NC1=O`, the MIC is 1 µg/mL (≈ 0.837 µM) in the test with Acinetobacter baumannii [1]; 2 µg/mL (≈ 1.67 µM) in the test on Pseudomonas aeruginosa [2]; 2 µg/mL (≈ 1.67 µM) in the test on Pseudomonas aeruginosa [3]; 1 µg/mL (≈ 0.837 µM) with Escherichia coli [4]; 2 µg/mL (≈ 1.67 µM) in the test on Pseudomonas aeruginosa [5]; 1 µg/mL (≈ 0.837 µM) in the test with Klebsiella pneumoniae [6]. Further, the MIC in the test with Klebsiella pneumoniae [7] was 0.5 µg/mL (≈ 0.419 µM); in the test on Acinetobacter baumannii [8], 1 µg/mL (≈ 0.837 µM); in the test on Acinetobacter baumannii [9], 0.5 µg/mL (≈ 0.419 µM); in the test on Acinetobacter baumannii [10] it was 0.5 µg/mL (≈ 0.419 µM); in the test with Escherichia coli [11] it was 0.5 µg/mL (≈ 0.419 µM); in the test with Klebsiella pneumoniae [12] it was 1 µg/mL (≈ 0.837 µM). Further, the MIC in the test with Escherichia coli [13] worked out at 2 µg/mL (≈ 1.67 µM).
`CC(C)CCSSC[C@@H](N)C(=O)N[C@H](C(=O)NCC(=O)N[C@H]1CCNC(=O)[C@H]([C@@H](C)O)NC(=O)[C@H](CCN)NC(=O)[C@H](CCN)NC(=O)[C@H](CC(C)C)NC(=O)[C@@H](Cc2ccccc2)NC(=O)[C@H](CCN)NC1=O)[C@@H](C)O`: the MIC in the test with Acinetobacter baumannii [1] stood at 0.5 µg/mL (≈ 0.444 µM); in the test with Pseudomonas aeruginosa [2], 4 µg/mL (≈ 3.55 µM); in the test on Pseudomonas aeruginosa [3], 4 µg/mL (≈ 3.55 µM); in the test with Escherichia coli [4] it was 2 µg/mL (≈ 1.78 µM); in the test on Pseudomonas aeruginosa [5], 4 µg/mL (≈ 3.55 µM); with Klebsiella pneumoniae [6] it was 0.5 µg/mL (≈ 0.444 µM). Besides, the MIC in the test on Klebsiella pneumoniae [7] amounted to 0.5 µg/mL (≈ 0.444 µM); in the test with Acinetobacter baumannii [8], 0.5 µg/mL (≈ 0.444 µM); with Acinetobacter baumannii [9] it was 0.5 µg/mL (≈ 0.444 µM); in the test on Acinetobacter baumannii [10] it was 0.5 µg/mL (≈ 0.444 µM); with Escherichia coli [11], 0.25 µg/mL (≈ 0.222 µM); in the test with Klebsiella pneumoniae [12], 0.5 µg/mL (≈ 0.444 µM). Moreover, the MIC with Escherichia coli [13] came to 16 µg/mL (≈ 14.2 µM).
As for `CC(C)C[C@@H]1NC(=O)[C@@H](Cc2ccccc2)NC(=O)[C@H](CCN)NC(=O)[C@@H](NC(=O)[C@@H](CCN)NC(=O)[C@@H](NC(=O)[C@H](N)CSSCCC2CCCCC2)[C@@H](C)O)CCNC(=O)[C@H]([C@@H](C)O)NC(=O)[C@H](CCN)NC(=O)[C@H](CCN)NC1=O`, the MIC in the test with Acinetobacter baumannii [1] was 1 µg/mL (≈ 0.827 µM); with Pseudomonas aeruginosa [2], 2 µg/mL (≈ 1.65 µM); in the test on Pseudomonas aeruginosa [3], 2 µg/mL (≈ 1.65 µM); in the test with Escherichia coli [4], 2 µg/mL (≈ 1.65 µM); in the test with Pseudomonas aeruginosa [5], 2 µg/mL (≈ 1.65 µM); with Klebsiella pneumoniae [6], 1 µg/mL (≈ 0.827 µM). Moreover, the MIC with Klebsiella pneumoniae [7] came to 1 µg/mL (≈ 0.827 µM); in the test on Acinetobacter baumannii [8], 1 µg/mL (≈ 0.827 µM); with Acinetobacter baumannii [9], 0.5 µg/mL (≈ 0.414 µM); in the test on Acinetobacter baumannii [10], 0.5 µg/mL (≈ 0.414 µM); with Escherichia coli [11], 0.5 µg/mL (≈ 0.414 µM); in the test with Klebsiella pneumoniae [12], 1 µg/mL (≈ 0.827 µM). The MIC in the test on Escherichia coli [13] amounted to 4 µg/mL (≈ 3.31 µM).
As to `CC(C)C[C@@H]1NC(=O)[C@@H](Cc2ccccc2)NC(=O)[C@H](CCN)NC(=O)[C@@H](NC(=O)[C@@H](CO)NC(=O)[C@@H](NC(=O)[C@H](N)CSSCCC2CCCCC2)[C@@H](C)O)CCNC(=O)[C@H]([C@@H](C)O)NC(=O)[C@H](CCN)NC(=O)[C@H](CCN)NC1=O`, the MIC in the test on Acinetobacter baumannii [1] came out at 1 µg/mL (≈ 0.836 µM); in the test with Pseudomonas aeruginosa [2] it was 4 µg/mL (≈ 3.35 µM); in the test on Pseudomonas aeruginosa [3], 4 µg/mL (≈ 3.35 µM); in the test with Escherichia coli [4], 2 µg/mL (≈ 1.67 µM); in the test on Pseudomonas aeruginosa [5] it was 4 µg/mL (≈ 3.35 µM); with Klebsiella pneumoniae [6], 1 µg/mL (≈ 0.836 µM). Also, the MIC in the test on Klebsiella pneumoniae [7] is 1 µg/mL (≈ 0.836 µM); in the test on Acinetobacter baumannii [8], 1 µg/mL (≈ 0.836 µM); with Acinetobacter baumannii [9], 0.25 µg/mL (≈ 0.209 µM); in the test with Acinetobacter baumannii [10], 0.5 µg/mL (≈ 0.418 µM); in the test on Escherichia coli [11], 1 µg/mL (≈ 0.836 µM); with Klebsiella pneumoniae [12], 1 µg/mL (≈ 0.836 µM). Further, the minimal inhibitory concentration (MIC) in the test on Escherichia coli [13] was found to be 8 µg/mL (≈ 6.69 µM).

The record behind these values is ChEMBL document CHEMBL5356951, “Semisynthetic polymyxins with potent antibacterial activity and reduced kidney cell toxicity” (RSC Med Chem, 2023).
